The list is not random: actives were taken first. Their share in the collection is about 6.4%.
H69AR inhibit: proliferation blockers of H69AR lung cancer cells, primary screen, cell-based, human, 86K library | H69AR lung tumor viability, ATP luminescence, 72 h; hits give low values | viability, % at 10 µM | actives 6% (n = 85,000) | AID 598, 2007;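 active = viability at or below 40%; inactive = viability above 40%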;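 also: multidrug resistant small cell line overexpressing MRP-1 efflux transporter; 100% = mean luminescence of untreated control wells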
tolC growth inh: growth inhibitors of E. coli tolC mutant, primary screen, strain BW25113 ΔtolC::kan, 384-well; actives 2.2% (n = 65,000); growth inhibition, % at 10 µM (by protocol); OD615;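 active = growth inhibition at or above a cutoff equal to the mean over every tested compound plus 3 SD, cut at about 60% in these data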;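 also: growth measured after 20 h incubation at 37 °C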
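signal = optical density read at 615 nm | test system = E. coli ΔtolC::kan strain BW25113 | timing = 20 h compound exposure of bacteria at 37 °C | buffer or medium = LB medium plus 50 µg/mL kanamycin | compound dosing = 10 µM final, single dose | evaluation = % inhibition of E. coli growth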
HUVEC prolif 384: inhibitors of HUVEC proliferation, primary screen, cell-based, 384-well | CellTiter-Glo luminescence, 72 h; hits give low values | actives 1.1% (n = 86,000) | viability, % at 10 µM (by protocol);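 active = viability at or below 30%; inactive = viability above 30%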;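 also: 100% = median luminescence of DMSO-only cell control wells on each plate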
Jurkat viability: cytotoxicity toward Jurkat T cells, primary screen, cytotoxicity control, cell-based, Jurkat E6.1, 60K MLSMR library | Jurkat E6.1 viability, ATP luminescence, 48 h | inhibition, % at 4 µM | actives 1.2% (n = 56,000) | AID 463, 2006;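 active = inhibition above the mean inhibition of all tested compounds plus 3 SD, cut at about 28% in these data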
E coli WT exp: growth inhibitors of wild-type E. coli, primary screen, strain BW25113, expanded library, OD600; OD600 absorbance; growth inhibition, % at 100 µM; actives 0.15% (n = 98,000);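 active = growth inhibition above about 50% at one test dose, limit read from the data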;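 also: growth measured after 20 h incubation at 37 °C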
Lung fibro prol: antiproliferative effect on LL 47 fibroblasts – human, LL 47 cells, CellTiter-Glo luminescence, primary screen; LL 47 human lung fibroblast viability, ATP luminescence; hits give low values; viability, % at 10 µM; actives 1.1% (n = 85,000); AID 719, 2007;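 active = viability at or below 50% in the single dose screen; inactive = viability above 50%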;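 also: compound exposure lasted 72 h before the ATP readout; 100% = median luminescence of untreated cell-only wells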
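Test system: LL 47 human lung fibroblasts / Quantity: 1,150 cells in each well / Medium: IMEM growth medium with 15% fetal bovine serum / Incubation: 72 h compound exposure at 37 °C after overnight plating / Detection: CellTiter-Glo luminescence measuring cellular ATP / Read-out: % viability versus median cells-only luminescence / Benchmarks: cell-only wells, no compound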
Active calls of the source: *; nt = no result shown.

SMILES | H69AR inhibit | tolC growth inh | HUVEC prolif 384 | Jurkat viability | E coli WT exp | Lung fibro prol
CC(=O)CCC(=O)NCCc1ccccc1F | 92 | -14 | 86 | 1 | 6 | 110
CCCC1CCc2c(sc(NC(=O)OCC)c2C#N)C1 (centres undefined) | 28* | nt | 56 | nt | nt | 84
O=C(CSc1nnc(COc2cccc3cccnc23)o1)N1CCc2ccccc21 | 51 | -15 | 97 | 2 | -4 | 94
CC(=O)OCCCN1c2ccccc2Nc2nnc(-c3ccccc3)cc21 | 39* | nt | 67 | nt | 0 | 88
COc1ccccc1-n1c(SCC(=O)Nc2ccc(F)cc2)nc2c(c1=O)SCC2 | 20* | 5 | 89 | -3 | 0 | 96
O=C(c1ccc(Cl)s1)N1CCCC1 | 102 | nt | 94 | nt | 7 | 103
CCOC(=O)c1ccc2nc(NC(=O)C(C)C)sc2c1 | 34* | 0 | 110 | -3 | 2 | 92
Cc1occc1C(=O)Nc1sc2c(c1C(N)=O)CCC(C(C)(C)C)C2 (centres undefined) | 82 | nt | 86 | nt | -19 | 93
CCc1nn(-c2cc(Cl)ccc2OC)c2c1C(=O)CCC2 | 22* | 1 | 76 | 22 | -3 | 86
Cn1cccc1Cc1nnc(SCC(=O)Nc2nc3ccccc3s2)n1CCc1ccccc1 | 5.4* | 2 | 43 | 1 | -4 | 76
Cc1sc(NC(=O)c2ccco2)c(C(c2cccnc2)N2CCN(C)CC2)c1C (centres undefined) | 84 | nt | 97 | nt | 3 | 101
CCOc1ccc(C2C(C#N)=C(N)N3C(=C2C#N)Sc2ccccc23)cc1 (centres undefined) | 87 | 17 | 75 | -4 | nt | 90
CCc1ccccc1N(C)C(=O)CCc1nc(-c2ccc(C)cc2)no1 | 106 | 100* | 85 | 10 | -14 | 98
COc1ccc2c(c1)OCC1=C2CCC2(C)C(=O)CC=C12 (centres undefined) | 11* | 5 | 77 | 4 | -1 | 93
O=C(CSc1ncn[nH]1)Nc1ccccc1C(=O)O | 96 | -22 | 104 | -1 | 0 | 104
CC(C)(C)NC(=O)C(c1ccco1)N(C(=O)Cn1nnc(-c2ccc(F)cc2)n1)c1ccccc1F (centres undefined) | 107 | 71* | 101 | -4 | 0 | 105
CCCNc1nc(Nc2ccc(C)cc2)nc(N2CCCC2)n1 | 35* | nt | 30 | nt | 2 | 66
Cn1cccc1/C=N/NC(=O)Cn1cnc2ccccc21 | nt | nt | nt | nt | 12 | nt
COc1ccc(OC)c(-c2cc(C(=O)Nc3c(C)nn(Cc4ccccc4C)c3C)no2)c1 | 81 | 43 | 96 | -4 | -8 | 97
COc1ccc(CCNC(=O)C2=COCCO2)cc1 | 107 | -24 | 100 | -2 | -9 | 100
Cn1nc([N+](=O)[O-])nc1Oc1ccccc1 | 97 | nt | 88 | nt | 8 | 98
O=C(NC1C=CS(=O)(=O)C1)c1sc2ccccc2c1Cl (centres undefined) | 1.7* | 9 | 73 | 22 | 5 | 76
COC(=O)c1ccc(Cl)c(NC(C)=O)c1 | nt | -6 | nt | -7 | 4 | nt
CCC(Sc1nc2n[nH]c(C)c2c(=N)n1-c1ccc(C)c(Cl)c1)C(=O)N1CCOCC1 (centres undefined) | 26* | -10 | 58 | 1 | -3 | 75
Cc1nc2ccccc2nc1N1CCOCC1 | 99 | nt | 97 | nt | 1 | 94
SMILES | H69AR inhibit | tolC growth inh | HUVEC prolif 384 | Jurkat viability | E coli WT exp | Lung fibro prol
CCOC(=O)c1ccc(CC(=O)c2ccc(O)cc2O)o1 | 87 | nt | 110 | nt | 11 | 97
CCOC(=O)c1nnc(-c2ccccc2)nc1Sc1c(Cl)cccc1Cl | 1.9* | nt | 68 | nt | -11 | 89
Cc1c(NC(=S)/C=C2\N(C)c3ccccc3C2(C)C)c(=O)n(-c2ccccc2)n1C | 100 | nt | 94 | nt | 6 | 105
COc1ccc(CN2CCOCC2)cc1 | 90 | nt | 96 | nt | -4 | 107
CCOC(=O)N1CCC(N2Cc3cccc(C(=O)O)c3C2=O)CC1 | 102 | -9 | 85 | -2 | -5 | 88
CCCOc1ccc(-c2nc(C#N)c(NCCCn3ccnc3)o2)cc1 | 50 | nt | 28* | nt | -2 | 90
O=[N+]([O-])c1cc(S(=O)(=O)C(F)(F)F)ccc1Sc1nc2ccccc2s1 | nt | nt | nt | nt | 20 | nt
COC(=O)c1nn(C23CC4CC(CC(C4)C2)C3)c2c1C(=O)N(c1ccc(Br)cc1)C2=O | nt | nt | nt | nt | -14 | nt
Cc1sc2ncnc(Nc3ccccc3)c2c1C | 75 | nt | 80 | nt | 3 | 97
Cc1nn(C)c(C)c1S(=O)(=O)N1CCC(C(=O)NC(C)c2ccccc2)CC1 (centres undefined) | 97 | -3 | 93 | 7 | -7 | 102
CCCCCCSC1=C(C#N)C(c2ccccc2)CC(=O)N1 (centres undefined) | 100 | 2 | 89 | nt | -6 | 98
CCCc1nc2ccccc2c(=O)n1/N=C/c1ccccc1O | 66 | -1 | 100 | -7 | 1 | 74
COc1cccc(C(=O)Nc2ncc3c(n2)CC(c2ccc(OC)cc2OC)CC3=O)c1 (centres undefined) | 18* | 33 | 57 | 43* | -9 | 69
Cc1ccccc1/C(N)=N/OC(=O)/C=C/c1ccccc1 | 8.9* | nt | 93 | nt | 17 | 83
CN(C)c1nc(SCCOC(=O)Nc2ccccc2)nc(N(C)C)n1 | 77 | 86* | 88 | 4 | -29 | 106
CCn1cc(C(=O)OCC(=O)OC2CC(C)CCC2C(C)C)c(=O)c2ccc(C)nc21 (centres undefined) | 90 | 84* | 84 | 1 | 10 | 105
CC(C)(C)c1ccccc1OCCCCCNCCO | 11* | -4 | 91 | 4 | 8 | 79
C=CCn1c(SCC(=O)O)nnc1-c1cccs1 | 93 | nt | 100 | nt | -5 | 104
Cc1cc(NC(=O)CCC(=O)N(Cc2ccco2)C(C)(C)C(=O)NC2CCCCC2)no1 | 76 | nt | 96 | nt | nt | 96
Oc1ccc2ccccc2c1CN1CCN(c2ccccc2)CC1 | 99 | nt | 86 | nt | 2 | 99

Compound activity from PubChem BioAssay.
